# Ecoli rRNA inh – reduced GFP signal of wild-type E. coli, primary screen, bacterial rRNA inhibitor project, GFP/RFP fluorescence, OD600, single point | actives 1.6% (n = 350,000) | E. coli WT GFP vs humanized-ribosome RFP mutants, 24 h; hits give low values; DMSO median 0, no signal -100 | GFP signal change (wild-type ribosome), % (test concentration not listed);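 active means significant combined selectivity score with lowered wild-type GFP, culture density cut under 30%, mutant RFP and density less affected; inactive means any of these conditions unmet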
# FN deposit inh – inhibitors of fibronectin matrix deposition, primary screen, AH1F cells, Alexa488-fibronectin fluorescence, plate reader. AID 743247, 2014. AH1F fibroblasts, overnight. inhibition, % at 12.6 µM. actives 0.086% (n = 350,000);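 active means mean inhibition across replicates of 30% or more, regardless of how many single replicates reach that level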;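 further: positive control wells lacked labelled fibronectin entirely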
#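 material = AH1F fibroblast monolayer depositing Alexa488-labelled fibronectin into matrix | amount = 10000 AH1F cells/well | buffer or medium = DMEM plus 2% serum, read in PBS | incubation = 1 h cell adhesion before compound, then overnight fibronectin incubation | detection = fluorescence at 485 nm excitation, 525 nm emission | evaluation = percent inhibition as loss of matrix-bound fibronectin fluorescence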
# C2C12 statin – suppressors of statin myotoxicity in C2C12 myotubes, primary screen, cell-based, single point, plate reader; C2C12 myotubes + simvastatin, ATP luminescence, 48 h; scaled: DMSO 0, geranylgeraniol control 100; rescue of ATP level, % at 7.49 µM; actives 0.78% (n = 330,000); AID 602340, 2012;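 active means mean ATP rescue above about 67%, or every replicate alone reaching that limit, limit read from the data, passing the limit was not always enough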;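 further: myotubes were challenged with 10 µM simvastatin during compound exposure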
# FGF22 binding – binders of human FGF22 protein, primary screen, FGF22 synaptogenesis inhibitor project, biophysical, thermal shift, single point. actives 1.5% (n = 340,000). recombinant FGF22 thermal shift, SYPRO orange fluorescence; percent of sucrose octasulfate shift, DMSO zero. Fibroblast growth factor 22 (Homo sapiens), Q9HCT0. activity (Tm shift, normalised), % at 9.99 µM. AID 651658, 2012;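 active means mean Tm shift, scaled 0 neutral to 100 positive control, at about 1.3% or above, every replicate too, limit read from the data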
# E-sel inducer – E-selectin induction in HUVECs, primary screen, imaging, HUVEC, immunofluorescence imaging, single point; P16581; normalized: neutral wells 0, TNF-alpha wells 100; activation, % at 7.58 µM; actives 0.37% (n = 260,000);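 active means mean E-selectin-positive cell signal at least 10% of the positive control, reached in at least 60% of replicates, without over 20% cell loss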
# Target sequence (P16581 whole entry, looked up): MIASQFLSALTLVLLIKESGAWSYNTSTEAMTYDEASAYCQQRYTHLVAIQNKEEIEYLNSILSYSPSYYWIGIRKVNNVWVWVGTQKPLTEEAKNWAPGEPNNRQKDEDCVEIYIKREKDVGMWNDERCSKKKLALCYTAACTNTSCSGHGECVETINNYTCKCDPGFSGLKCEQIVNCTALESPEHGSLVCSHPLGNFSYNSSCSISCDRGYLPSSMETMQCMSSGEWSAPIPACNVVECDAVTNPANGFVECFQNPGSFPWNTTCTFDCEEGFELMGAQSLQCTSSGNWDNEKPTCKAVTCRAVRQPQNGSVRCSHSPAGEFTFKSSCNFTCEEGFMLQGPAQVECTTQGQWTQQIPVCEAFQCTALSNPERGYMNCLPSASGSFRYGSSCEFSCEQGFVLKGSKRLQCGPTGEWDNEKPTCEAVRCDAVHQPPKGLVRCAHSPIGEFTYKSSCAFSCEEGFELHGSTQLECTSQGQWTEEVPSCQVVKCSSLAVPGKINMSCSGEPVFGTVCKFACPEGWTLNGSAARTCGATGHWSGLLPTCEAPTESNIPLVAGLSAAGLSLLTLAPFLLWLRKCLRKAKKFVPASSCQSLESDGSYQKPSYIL
#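 System: HUVEC, human umbilical vein endothelial cells; quantity: 3,000 cells/well; buffer or medium: EGM-2 medium, gelatin-coated wells; dosing: single-point compound dose; detection: immunofluorescence imaging; evaluation: % PE-positive cells; benchmarks: TNF-alpha, DMSO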
# SIRT5 block – SIRT5 desuccinylase inhibitors, primary screen, biochemical, fluorescence imaging, single point, set 5; inhibition, % at 15 µM; Purified SirT5, succinyl-peptide AMC, trypsin-coupled fluorescence; NAD-dependent protein deacylase sirtuin-5, mitochondrial (Homo sapiens), Q9NXA8; actives 1.1% (n = 330,000); AID 652115, 2013; in the data active means inhibition above about 15%
# * = called active by the depositor; · = no result given. Rows were chosen to be rich in hits. Some 4% of all compounds tested hit in one or more screens of this group.
SMILES,Ecoli rRNA inh,FN deposit inh,C2C12 statin,FGF22 binding,E-sel inducer,SIRT5 block
CCCCC(=O)Nc1ccc(NC(=O)c2cc(OC)c(OC)c(OC)c2)cn1,·,1,82*,·,·,·
C[C@H](CO)N1C[C@H](C)[C@@H](CN(C)Cc2ccc(Oc3ccccc3)cc2)Oc2ccc(NC(=O)Nc3ccccc3)cc2C1=O,0,·,-10,-1,0,11
COc1ccc(NC(=O)Nc2ccc3c(c2)C(=O)N([C@@H](C)CO)C[C@H](C)[C@H](CN(C)C(=O)c2ccccc2)OCCCC[C@H](C)O3)cc1,0,·,37,1.4*,0,2
Cn1cnnc1SCC(=O)Nc1ccc2nc(SCc3ccccc3F)sc2c1,-23*,·,13,0,·,-1
Cc1nc2c(-c3ccccc3)c(C)[nH]n2c(=O)c1Cc1ccccc1,-4,·,·,0,·,-1
Cc1ccc(C(=O)N2CCN(Cc3ccc4c(c3)OCO4)CC2)cc1S(=O)(=O)N1CCOCC1,0,5,·,0,-1,16*
CN1CCCN(c2cc(-c3ccc4ccccc4c3)nc3ccnn23)CC1,11,-6,-1,0,150*,-5
C[C@@H](NC(=O)C[C@H]1CC[C@H](NC(=O)C2CC2)[C@@H](CO)O1)c1ccccc1,0,-5,2,0,0,17*
CC(=O)Nc1ccc2nc(NC(=O)c3cccnc3)sc2c1,32,·,·,1,·,·
CCC(=O)N(C)C[C@@H]1Oc2cc(-c3ccccc3)ccc2S(=O)(=O)N([C@H](C)CO)C[C@@H]1C,-8,·,-6,0,0,5
Cc1ccc(O)c(C(=O)c2cc(C#N)c(=O)n(CC3CCCO3)c2)c1 (centres undefined),·,·,95*,·,·,·
COc1ccccc1NS(=O)(=O)c1c(C)[nH]c(C)c1C(=O)N1CCCC1,9,-12,0,0,50*,1
Cc1ccc(Cl)cc1N1CCN(S(=O)(=O)N2CCCCC2)CC1,-28,-7,·,0,·,-6
COc1ccccc1-c1ccc2c(c1)O[C@@H](CN(C)C)[C@@H](C)CN([C@@H](C)CO)S2(=O)=O,6,-6,17,0,0,-4
CCCCOc1ccc(C(=O)Nc2ccc(CN3CCOCC3)cc2)cc1,11,-10,9,0,-2,29*
COC(=O)Cn1cnc2sc3c(c2c1=O)CCCC3,5,-23,-4,43*,·,-7
COc1ccc(C(=O)Nc2ccc3[nH]ccc3c2)cc1,-31*,-2,·,0,34*,·
COc1ccc(NC(=O)C2CCCN2c2ccc(OC)c(OC)c2)cc1OC (centres undefined),·,11,80*,·,·,·
C[C@@H]1CN([C@@H](C)CO)C(=O)c2cc(NC(=O)Cn3cnnn3)ccc2O[C@@H]1CN(C)Cc1ccc(C(=O)Nc2ccccc2N)cc1,0,-7,29,0,0,-1
Cc1cccc(CSCCNC(=O)CCSc2ccccc2)c1,-48,3,-7,44*,·,-5
O=C(O)CN1C(=O)/C(=C\c2cc(Br)ccc2OCc2ccc(Cl)cc2)SC1=S,-55,-5,-42,0,49*,12
C[C@@H]1CN(C)C(=O)Cc2ccccc2O[C@@H]1CN(C)S(C)(=O)=O,1,12,·,·,·,·
O=C(CC(=O)c1cccs1)c1ccncc1,-22*,7,4,0,0,-1
CC(=O)Nc1ccc(S(=O)(=O)N2CCN(c3cc(C)ccc3C)CC2)cc1,-26,3,4,0,-1,-1
COc1ccc(S(=O)(=O)N(C)C[C@H]2OCCCC[C@@H](C)Oc3ccc(NS(=O)(=O)c4ccccc4)cc3C(=O)N([C@H](C)CO)C[C@@H]2C)cc1,-1,-17,·,0,·,2
SMILES,Ecoli rRNA inh,FN deposit inh,C2C12 statin,FGF22 binding,E-sel inducer,SIRT5 block
CCCN1[C@@H]2c3cccc(=O)n3C[C@H]1[C@H](CO)[C@H]2C(=O)Nc1ccccc1,2,·,0,0,0,4
Cc1ccc(S(=O)(=O)N(C)C[C@@H]2Oc3ccc(NC(=O)NC4CCCCC4)cc3CC(=O)N([C@@H](C)CO)C[C@@H]2C)cc1,-2,·,-86,0,2,-5
CCN(CC(=O)Nc1ccccc1OC)CC(=O)Nc1c(Cl)ccc(C)c1Cl,-26*,10,8,41,0,-2
COC(=O)Nc1ccc(Cn2cc(C(F)(F)F)ccc2=O)cc1,6,5,·,0,·,17*
CC1=NN(c2cccc(C(=O)O)c2)C(=O)/C1=C\C=C/c1ccccc1,21,·,·,43*,6,-2
CN1CCN(c2ccc(CNC(=O)C3Cc4c(-c5ccc(Cl)cc5)ccnc4O3)cc2)CC1 (centres undefined),-25,-1,·,43*,1,·
O=C(COC(=O)C1CC1)Nc1ncc(C(F)(F)F)cc1Cl,20,-3,·,44*,·,-3
Cc1noc(C)c1NC(=O)N(C)C[C@@H]1Oc2c(NC(=O)Nc3ccc4c(c3)OCO4)cccc2C(=O)N([C@@H](C)CO)C[C@@H]1C,2,·,-15,0,0,13
CCCn1c(SCC(=O)Nc2ccccc2N2CCCCC2)nc2c1c(=O)n(C)c(=O)n2C,-29*,·,-6,0,·,1
COc1ccc([C@H]2CC(=O)C=C(c3ccc4c(c3)OCO4)C2)cc1OC,-14,1,23,4.0*,0,-3
O=C(N/N=C/c1ccccn1)c1cccc(S(=O)(=O)Nc2ccccc2Cl)c1,-40*,2,·,1,5,3
CCCc1cc(=O)[nH]c(Nc2ccc3c(c2)OCCO3)n1,-16*,-1,7,0,-1,1
COc1ccc(S(=O)(=O)N2CCOCC2)cc1NC(=O)[C@@H]1CCCN1C(=O)c1cccs1,7,-6,·,43*,2,-3
COc1ccc(/C=C/C(=O)Nc2ccc(-c3nnc4n3CCCCC4)cc2)c(OC)c1,-20*,3,·,1,-3,1
COc1ccc(C#Cc2ccc3c(c2)[C@]2(C(=O)N3)[C@H](c3ccc(O)cc3)N3[C@H](c4ccccc4)[C@H](c4ccccc4)OC(=O)[C@H]3[C@@H]2C(=O)NC[C@H](O)c2ccccc2)cc1,·,·,·,0,·,5
COc1ccc(S(=O)(=O)Nc2ccc3c(c2)C(=O)N([C@@H](C)CO)C[C@@H](C)[C@@H](CN(C)Cc2ccc(Cl)c(Cl)c2)O3)cc1,-5,·,·,0,42*,-2
C/C=C/c1ccc2c(c1)O[C@@H](CN(C)C(=O)Nc1ccc(C(F)(F)F)cc1)[C@H](C)CN([C@H](C)CO)S2(=O)=O,0,-6,-6,-1,0,11

# Screening data from PubChem.
